Experimental data: ChEMBL document CHEMBL1156235, “A novel class of antihyperlipidemic agents with low density lipoprotein receptor up-regulation via the adaptor protein autosomal recessive hypercholesterolemia” (J Med Chem, 2010)
≈ marks a conversion by molar mass, not a printed value. Calls of active or inactive are those of the source. The calls are words filed in the database; no cut-off is given here.

Legend:
[1] = target: T1, Sterol O-acyltransferase 1 (Rattus norvegicus, UniProt O70536); assay: Inhibition of rat macrophages ACAT
T1 sequence (O70536 whole entry): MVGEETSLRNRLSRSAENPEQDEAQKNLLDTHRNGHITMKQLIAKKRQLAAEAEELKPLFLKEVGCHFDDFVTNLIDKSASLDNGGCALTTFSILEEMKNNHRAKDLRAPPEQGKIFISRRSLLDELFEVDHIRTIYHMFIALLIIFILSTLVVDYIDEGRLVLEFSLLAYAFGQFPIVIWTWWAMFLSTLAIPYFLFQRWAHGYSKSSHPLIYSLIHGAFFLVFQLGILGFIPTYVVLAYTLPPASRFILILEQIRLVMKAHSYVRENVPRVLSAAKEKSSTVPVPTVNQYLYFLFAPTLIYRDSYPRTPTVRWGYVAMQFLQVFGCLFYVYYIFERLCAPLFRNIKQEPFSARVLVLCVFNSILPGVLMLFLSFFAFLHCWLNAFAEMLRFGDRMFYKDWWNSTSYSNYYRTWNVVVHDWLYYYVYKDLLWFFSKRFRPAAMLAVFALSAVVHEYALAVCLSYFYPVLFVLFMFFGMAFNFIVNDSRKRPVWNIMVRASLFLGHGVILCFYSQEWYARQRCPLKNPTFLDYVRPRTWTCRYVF
Outline: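 ACAT was taken from rat macrophages, and inhibition was measured once (n = 1).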

HepG2 [2] = assay: Upregulation of LDL receptor expression in human HepG2 cells assessed as DiI-LDL uptake after 19 hrs; type: functional; details: HepG2, 19 h
Outline: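 HepG2 cells were grown 2-3 days in DMEM/F-12 with 10% FBS, then given compound in medium with 10% delipoprotein serum for 19 h at 37 °C. DiI-labelled human LDL was then added for 5 h, with 30-50-fold unlabelled LDL defining nonspecific uptake. Specific fluorescence per protein is expressed as % of control. EC25 is the concentration giving 25% up-regulation (n = 1).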

[3] = AUC (0 to 360 mins) in hamster at 10 mg/kg; type: ADME, organism-based; design: time < 6 hr, dose 10 mg/kg; details: cricetinae, plasma
Outline: (§1)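 Male hamsters received a single oral dose of 10 mg/kg as the sodium salt, and serum drug concentration was followed over time. Values are mean ± SEM, n = 3.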

[4] = Cmax in hamster at 10 mg/kg; type: ADME, organism-based; design: dose 10 mg/kg; details: cricetinae, in vivo; outline: as §1
HepG2 [5] = assay: Increase of [125I]LDL cholesterol degradation in human HepG2 cells at 1 uM; type: functional
Hamster [6] = assay: Antihyperlipidemic activity in high-cholesterol diet fed hamster model assessed as reduction of plasma total LDL cholesterol level at 10 mg/kg, po administered qd for 7 days; type: functional, Cricetinae; design: scale not given: the % may be the effect or the level left
Outline: (§2)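 Hamsters fed a rich diet for 1 week were dosed orally by gavage once daily for 1 week. Plasma total cholesterol and LDL-C were then measured. Values are mean ± SEM.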

Hamster [7] = assay: Antihyperlipidemic activity in high-cholesterol diet fed hamster model assessed as reduction of plasma total cholesterol level at 10 mg/kg, po administered qd for 7 days; type: functional, Cricetinae; design: scale not given: the % may be the effect or the level left; outline: as §2
HepG2 [8] = assay: Increase of [125I]LDL cholesterol degradation in human HepG2 cells at 0.01 uM; type: functional
Hamster [9] = assay: Antihyperlipidemic activity in high-cholesterol diet fed hamster model assessed as reduction of plasma total LDL cholesterol level at 1 mg/kg, po administered qd for 7 days; type: functional, Cricetinae; design: scale not given: the % may be the effect or the level left; outline: as §2
HepG2 [10] = assay: Increase of [125I]LDL cholesterol degradation in human HepG2 cells at 0.1 uM; type: functional
Hamster [11] = assay: Antihyperlipidemic activity in high-cholesterol diet fed hamster model assessed as reduction of plasma total cholesterol level at 3 mg/kg, po administered qd for 7 days; type: functional, Cricetinae; design: scale not given: the % may be the effect or the level left; outline: as §2
Hamster [12] = assay: Antihyperlipidemic activity in high-cholesterol diet fed hamster model assessed as reduction of plasma total cholesterol level at 1 mg/kg, po administered qd for 7 days; type: functional, Cricetinae; design: scale not given: the % may be the effect or the level left; outline: as §2
Hamster [13] = assay: Antihyperlipidemic activity in high-cholesterol diet fed hamster model assessed as reduction of plasma total LDL cholesterol level at 3 mg/kg, po administered qd for 7 days; type: functional, Cricetinae; design: scale not given: the % may be the effect or the level left; outline: as §2
[14] = Solubility in phosphate buffer at pH 7.4 by HPLC analysis; type: physicochemical
Outline: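 Solubility in phosphate buffer was measured at room temperature, with the dissolved amount quantified by HPLC.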

Hamster [15] = assay: Antihyperlipidemic activity in high-cholesterol diet fed po dosed hamster model assessed as reduction of plasma total LDL cholesterol level administered qd for 7 days; type: functional, organism-based; details: Cricetinae; outline: as §2
Hamster [16] = assay: Antihyperlipidemic activity in high-cholesterol diet fed po dosed hamster model assessed as reduction of plasma total cholesterol level administered qd for 7 days; type: functional, organism-based; details: Cricetinae; outline: as §2
HepG2 [17] = assay: Upregulation of LDL receptor expression in human HepG2 cells at 1 uM in presence of ARH-specific siRNA; type: functional, cell-based
Hamster [18] = assay: Antihyperlipidemic activity in high-cholesterol diet fed hamster model assessed as reduction of plasma total LDL cholesterol level at 30 mg/kg, po administered qd for 7 days; type: functional, Cricetinae; design: scale not given: the % may be the effect or the level left; outline: as §2
Hamster [19] = assay: Antihyperlipidemic activity in high-cholesterol diet fed hamster model assessed as reduction of plasma total cholesterol level at 30 mg/kg, po administered qd for 7 days; type: functional, Cricetinae; design: scale not given: the % may be the effect or the level left; outline: as §2
HepG2 [20] = assay: Increase of [125I]LDL cholesterol degradation in human HepG2 cells; type: functional, cell-based

Compound | IC50 [1] | EC25 (HepG2 [2]) | solubility [14] | also measured
COc1cccc(C2(C(=O)NS(=O)(=O)Nc3c(C(C)C)cccc3C(C)C)CCN(c3ccccc3OC)CC2)c1 | > 1000 nM | > 10000 nM |  | 
COc1cccc(C2(C(=O)NS(=O)(=O)Oc3c(C(C)C)cccc3C(C)C)CCN(c3ccccc3OC)CC2)c1.Cl |  |  |  | AUC(0-t) at 6 h [3]: 690 ng·h/mL; Cmax [4]: 300 ng/mL
COc1cccc(C2(C(=O)NS(=O)(=O)Oc3c(C(C)C)cccc3C(C)C)CCN(c3ncccn3)CC2)c1 [listing 1 of 2 here] | > 1000 nM | 47 nM |  | Activity (HepG2 [5]): 140%; Activity (Hamster [6]): -38%; Activity (Hamster [7]): -17%; Activity (HepG2 [8]): 119%; Activity (Hamster [9]): -24%; Activity (HepG2 [10]): 136%; Activity (Hamster [11]): -12%; Activity (Hamster [12]): -8%; Activity (Hamster [13]): -27%
COc1cccc(C2(C(=O)NS(=O)(=O)Oc3c(C(C)C)cccc3C(C)C)CCN(c3ccccc3)CC2)c1 | > 1000 nM | 1520 nM | 180 µg/mL (≈ 327 µM) | 
COc1cccc(C2(C(=O)[N-]S(=O)(=O)Oc3c(C(C)C)cccc3C(C)C)CCN(c3ncccn3)CC2)c1.[Na+] |  |  | 230 µg/mL | AUC(0-t) at 6 h [3]: 1090 ng·h/mL; Cmax [4]: 290 ng/mL
COc1cccc(C2(C(=O)NS(=O)(=O)Oc3c(C(C)C)cccc3C(C)C)CCN(c3ncccc3OC)CC2)c1 | > 1000 nM | > 10000 nM |  | 
CCCCn1c(=O)c(NC(=O)Nc2c(C(C)C)cc(N)cc2C(C)C)c(-c2cccc(OCCCO)c2)c2cccnc21.Cl.O | 31 nM | 490 nM |  | Activity (Hamster [6]): -31%; Activity (Hamster [7]): -29%
CCCc1ccccc1OS(=O)(=O)NC(=O)C1(c2cccc(OC)c2)CCN(c2ccccc2OC)CC1 | > 1000 nM | 4070 nM |  | 
COc1cccc(C2(C(=O)NS(=O)(=O)Oc3c(C(C)C)cccc3C(C)C)CCN(C(=O)c3ccccc3)CC2)c1 | > 1000 nM | > 10000 nM |  | 
COc1cccc(C2(C(=O)NS(=O)(=O)Oc3c(C(C)C)cccc3C(C)C)CCN(c3ccccc3OC)CC2)c1 [listing 1 of 2 here] |  |  |  | Activity (Hamster [15]): Dose-dependent effect; Activity (Hamster [16]): Dose-dependent effect
COc1cccc(C2(C(=O)NS(=O)(=O)Oc3c(C(C)C)cccc3C(C)C)CCN(c3nccc(C)n3)CC2)c1 | > 1000 nM | 500 nM | 200 µg/mL (≈ 353 µM) | 
COc1cccc(C2(C(=O)NS(=O)(=O)Oc3ccccc3)CCN(c3ccccc3OC)CC2)c1 | > 1000 nM | > 10000 nM |  | 
CC(C)c1c(C(=O)Nc2ccccc2)c(-c2ccccc2)c(-c2ccc(F)cc2)n1CC[C@@H](O)C[C@@H](O)CC(=O)O |  |  |  | Activity (HepG2 [17]): Active
COc1cccc(C2(C(=O)NS(=O)(=O)Oc3c(C)cccc3C)CCN(c3ccccc3OC)CC2)c1 | 410 nM | > 10000 nM |  | 
COc1cccc(C2(C(=O)NS(=O)(=O)Oc3c(C(C)C)cccc3C(C)C)CCN(c3ccccc3OC)CC2)c1 [listing 2 of 2 here] | 330 nM | 370 nM |  | Activity (Hamster [6]): -18%; Activity (Hamster [7]): -10%; Activity (Hamster [18]): -25%; Activity (Hamster [19]): -17%; Cmax [4]: 13 ng/mL
COc1cccc(C2(C(=O)NS(=O)(=O)Oc3c(C(C)C)cccc3C(C)C)CCN(C)CC2)c1 | > 1000 nM | > 10000 nM |  | 
COc1cccc(C2(C(=O)NS(=O)(=O)Oc3ccccc3C3CCCC3)CCN(c3ccccc3OC)CC2)c1 | > 1000 nM | 690 nM |  | 

Compound | IC50 [1] | EC25 (HepG2 [2]) | solubility [14] | also measured
COc1cccc(C2(C(=O)NS(=O)(=O)Oc3c(C(C)C)cccc3C(C)C)CCN(c3nc4ccccc4s3)CC2)c1 | > 1000 nM | 260 nM | 3 µg/mL (≈ 4.94 µM) | 
CC(C)c1cccc(C(C)C)c1OS(=O)(=O)NC(=O)C1(c2cccc(OCCO)c2)CCN(c2ncccn2)CC1 |  | 1500 nM | > 200 µg/mL | 
CC(C)c1cccc(C(C)C)c1OS(=O)(=O)NC(=O)C1(c2cccc(OCCCO)c2)CCN(c2ncccn2)CC1 |  | > 10000 nM | > 200 µg/mL | 
CCOc1cccc(C2(C(=O)NS(=O)(=O)Oc3c(C(C)C)cccc3C(C)C)CCN(c3ncccn3)CC2)c1 |  | 3100 nM | 69 µg/mL (≈ 122 µM) | 
COc1cccc(C2(C(=O)NS(=O)(=O)Oc3c(C(C)C)cccc3C(C)C)CCN(c3ncc(Br)cn3)CC2)c1 | > 1000 nM | 610 nM | < 0.1 µg/mL | 
COc1cccc(C2(C(=O)N(C)S(=O)(=O)Oc3c(C(C)C)cccc3C(C)C)CCN(c3ncccn3)CC2)c1 | > 1000 nM | > 10000 nM | < 0.3 µg/mL | 
COc1cccc(C2(C(=O)NS(=O)(=O)Oc3c(C(C)C)cccc3C(C)C)CCNCC2)c1 | > 1000 nM | > 10000 nM |  | 
COc1cccc(C2(C(=O)NS(=O)(=O)Oc3c(C(C)C)cccc3C(C)C)CCN(c3ncccn3)CC2)c1 [listing 2 of 2 here] |  |  |  | Activity (HepG2 [20]): Dose-dependent effect; Activity (Hamster [15]): Dose-dependent effect; Activity (HepG2 [17]): inactive; Activity (Hamster [16]): Dose-dependent effect
COc1cccc(C2(C(=O)NS(=O)(=O)Oc3c(C(C)C)cccc3C(C)C)CCN(c3nccc(C(F)(F)F)n3)CC2)c1 | > 1000 nM | > 10000 nM |  | 
COc1cccc(C2(C(=O)[N-]S(=O)(=O)Oc3c(C(C)C)cccc3C(C)C)CCN(c3ccccc3OC)CC2)c1.[Na+] |  |  |  | AUC(0-t) at 6 h [3]: 1160 ng·h/mL; Cmax [4]: 420 ng/mL
CCCOc1cccc(C2(C(=O)NS(=O)(=O)Oc3c(C(C)C)cccc3C(C)C)CCN(c3ncccn3)CC2)c1 |  | > 10000 nM | < 0.3 µg/mL | 
COc1cccc(C2(C(=O)NS(=O)(=O)Oc3ccccc3C)CCN(c3ccccc3OC)CC2)c1 | > 1000 nM | 3880 nM |  | 
COc1cccc(C2(C(=O)NS(=O)(=O)Oc3c(C(C)C)cccc3C(C)C)CCN(C(C)=O)CC2)c1 | > 1000 nM | > 10000 nM |  | 
CCCc1cnc(N2CCC(C(=O)NS(=O)(=O)Oc3c(C(C)C)cccc3C(C)C)(c3cccc(OC)c3)CC2)nc1 | > 1000 nM | > 10000 nM |  | 
CC(C)c1cccc(C(C)C)c1OS(=O)(=O)NC(=O)C1(c2cccc(O)c2)CCN(c2ncccn2)CC1 |  | > 10000 nM | 200 µg/mL (≈ 371 µM) | 
COc1cccc(C2(C(=O)Nc3c(C(C)C)cccc3C(C)C)CCN(c3ccccc3OC)CC2)c1 | > 1000 nM | > 10000 nM |  | 
